The values that follow come from ChEMBL document CHEMBL4376835, “Discovery of Nonpungent Transient Receptor Potential Vanilloid 1 (TRPV1) Agonist as Strong Topical Analgesic” (J Med Chem, 2020).

The target of data set [1] is T1, Transient receptor potential cation channel subfamily V member 1 (Homo sapiens, UniProt Q8NER1). As to the kind of experiment: Displacement of [3H]-RTX from human TRPV1 expressed in CHO cells incubated for 60 mins by radioligand competition assay based scintillation counting method. In kind it is cell-based.
In data set [2] the target is T1, Transient receptor potential cation channel subfamily V member 1. As to the kind of experiment: Agonist activity at human TRPV1 expressed in CHO cells assessed as increase in 45Ca2+ uptake incubated for 5 mins by liquid scintillation counting method. Format: cell-based. Summed up:
(§1)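 Human or rat TRPV1 heterologously expressed in CHO cells; agonism read as 45Ca2+ uptake, run as previously described. Values are the mean of at least three experiments.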

Data set [3] deals with Transient receptor potential cation channel subfamily V member 1 (Rattus norvegicus, UniProt O35433). As to the kind of experiment: Agonist activity at rat TRPV1 expressed in CHO cells assessed as increase in 45Ca2+ uptake incubated for 5 mins by liquid scintillation counting method. Format: cell-based. Summed up: as §1
For data set [4], the target named is Transient receptor potential cation channel subfamily V member 1 (Rattus norvegicus) (UniProt O35433). As to the kind of experiment: Potency index, ratio of Ki of capsaicin to Ki for displacement of [3H]RTX from rat TRPV1 expressed in CHO cells incubated for 60 mins by scintillation counting method. Format: cell-based.
Data set [5] concerns the target T1, Transient receptor potential cation channel subfamily V member 1. As to the kind of experiment: Potency index, ratio of EC50 of capsaicin to EC50 of compound for agonist activity at human TRPV1 expressed in CHO cells assessed as increase in 45Ca2+ uptake incubated for 5 mins by liquid scintillation counting method. Format: cell-based.
The target of data set [6] is Transient receptor potential cation channel subfamily A member 1 (Mus musculus) (UniProt Q8BLA8). The experiment in a line: Agonist activity at mouse TRPA1 expressed in HEK293 cells assessed as increase in calcium influx at 0.3 to 30 uM incubated for 1 min by Fluo-4-AM dye based FLIPR assay. Format: cell-based. Summed up:
(§2)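 Cells individually transfected with a single TRP channel (TRPV1, hTRPA1, mTRPA1, mTRPV3 or mTRPM8). Intracellular calcium influx recorded by FLIPR after the test compound was applied. Each cell type was also challenged with an agonist suited to its own TRP channel.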

Data set [7] concerns the target T2, Transient receptor potential cation channel subfamily V member 3 (Mus musculus) (UniProt Q8K424).
T2 sequence (whole entry): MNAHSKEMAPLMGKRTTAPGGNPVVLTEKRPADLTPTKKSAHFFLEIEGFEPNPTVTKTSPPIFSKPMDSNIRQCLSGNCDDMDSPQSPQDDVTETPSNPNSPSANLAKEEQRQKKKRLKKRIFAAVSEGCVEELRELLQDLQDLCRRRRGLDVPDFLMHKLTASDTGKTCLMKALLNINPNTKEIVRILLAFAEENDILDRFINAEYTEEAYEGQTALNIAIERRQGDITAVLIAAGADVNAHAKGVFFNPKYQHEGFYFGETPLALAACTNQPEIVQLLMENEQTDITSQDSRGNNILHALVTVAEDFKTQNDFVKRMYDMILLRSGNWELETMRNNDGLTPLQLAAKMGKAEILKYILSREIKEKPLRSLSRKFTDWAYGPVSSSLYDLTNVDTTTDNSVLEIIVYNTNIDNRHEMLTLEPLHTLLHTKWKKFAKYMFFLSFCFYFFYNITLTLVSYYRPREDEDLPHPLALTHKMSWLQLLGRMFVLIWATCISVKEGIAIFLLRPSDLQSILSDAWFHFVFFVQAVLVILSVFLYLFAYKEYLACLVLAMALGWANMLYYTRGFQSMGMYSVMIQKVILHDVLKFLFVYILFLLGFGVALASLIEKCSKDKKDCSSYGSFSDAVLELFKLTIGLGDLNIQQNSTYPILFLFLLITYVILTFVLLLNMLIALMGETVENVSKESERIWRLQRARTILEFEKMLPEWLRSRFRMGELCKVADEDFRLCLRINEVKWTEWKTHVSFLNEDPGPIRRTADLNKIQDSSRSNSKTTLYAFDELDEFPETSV
The experiment in a line: Agonist activity at mouse TRPV3 expressed in HEK293 cells assessed as increase in calcium influx at 0.3 to 30 uM incubated for 1 min by Fluo-4-AM dye based FLIPR assay. In kind it is cell-based. The method in brief: as §2

For data set [8], the target named is Transient receptor potential cation channel subfamily M member 8 (Mus musculus) (UniProt Q8R4D5). As to the kind of experiment: Agonist activity at mouse TRPM8 expressed in HEK293 cells assessed as increase in calcium influx at 0.3 to 30 uM incubated for 1 min by Fluo-4-AM dye based FLIPR assay. In kind it is cell-based. The method in brief:
as §2

A further data set deals with Rattus norvegicus. The experiment in a line: Analgesic activity in ip dosed L5/L6 spinal nerve ligation-induced neuropathic pain Sprague-Dawley rat model assessed as increase in paw withdrawal threshold in response to von frey filament compound administered at day 14 after ligation and measured up to 1.5 hrs after drug dosing by up and down method. In kind it is functional. Summed up: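 Rat spinal nerve ligation model of neuropathic pain. Compound was given i.p. at 1, 2, 5 or 10 mg/kg; a gabapentin 65 mg/kg i.p. arm and a saline i.p. arm were run alongside. Von Frey withdrawal thresholds were taken pre-surgery and on days 1, 7 and 14, then at 0.5, 1 and 1.5 h post-dose. Mean±SEM, n=7-8.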

Data set [9] concerns Mus musculus. The experiment in a line: Analgesic activity in ip dosed formalin-induced nociception ICR mouse model assessed as reduction in pain behaviour by measuring less licking of formalin injected hind paw pretreated with compound 30 mins prior to formalin induction measured during first phase (0-5 mins after formalin injection) by formalin test. Format: functional. The method in brief: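 Mice were dosed i.p. with 0.1–10 mg/kg, with vehicle and gabapentin (50, 100 mg/kg i.p.) arms. 2% formalin was injected into the dorsal hindpaw, and paw-licking time was recorded for the first phase (5 min) and the second phase (20–30 min). ED50 was taken from the dose–response. Mean±SEM, n=8.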

For data set [10], the system named is Mus musculus. The experiment in a line: Antiallodynic activity against capsaicin-induced mechanical allodynia ICR mouse model assessed as inhibition of mechanical hyperalgesia administered topically 30 mins before capsaicin injection and measured over 5 mins. In kind it is functional, organism-based.
A short description of data set [11]: Drug uptake in porcine skin assessed as dermal accumulation applied topically as carbopol-gel with 1% formulation measured for 8 hrs by Franz diffusion cell based in vitro transdermal delivery test. In kind it is ADME, tissue-based, Sus scrofa, Zone of skin. To be noted: pig.
The nature of data set [12]: Systemic drug absorption in porcine skin assessed as drug accumulation in acceptor Franz cell applied topically as carbopol-gel with 1% formulation measured for 8 hrs by Franz diffusion cell based in vitro transdermal delivery test. In kind it is ADME, tissue-based, Sus scrofa, Zone of skin. To be noted: pig.
Data set [13] can be described thus: Genotoxicity in Salmonella typhimurium TA100 incubated for 48 hrs by Ames test. The following applies: salmonella enterica subsp. enterica serovar typhimurium. Format: toxicity.
Data set [14] can be described thus: Genotoxicity in Salmonella typhimurium TA104 incubated for 48 hrs by Ames test. Format: toxicity. The following applies: salmonella enterica subsp. enterica serovar typhimurium.
Data set [15] is described as follows: Genotoxicity in Salmonella typhimurium TA1535 incubated for 48 hrs by Ames test. The following applies: salmonella enterica subsp. enterica serovar typhimurium. Format: toxicity.
Data set [16] can be described thus: Genotoxicity in Salmonella typhimurium TA1537 incubated for 48 hrs by Ames test. Format: toxicity. The following applies: salmonella enterica subsp. enterica serovar typhimurium.
A short description of data set [17]: Genotoxicity in Salmonella typhimurium TA97 incubated for 48 hrs in presence of rat S9 by Ames test. In kind it is toxicity, subcellular. The following applies: salmonella enterica subsp. enterica serovar typhimurium, s9, 48 h.
Data set [18] in a line: Genotoxicity in Salmonella typhimurium TA104 incubated for 48 hrs in presence of rat S9 by Ames test. In kind it is toxicity, subcellular. The following applies: salmonella enterica subsp. enterica serovar typhimurium, s9, 48 h.
Data set [19] is described as follows: Genotoxicity in Salmonella typhimurium TA1535 incubated for 48 hrs in presence of rat S9 by Ames test. Format: toxicity, subcellular. The following applies: salmonella enterica subsp. enterica serovar typhimurium, s9, 48 h.
Data set [20] is described as follows: Genotoxicity in Salmonella typhimurium TA1537 incubated for 48 hrs in presence of rat S9 by Ames test. In kind it is toxicity, subcellular. To be noted: salmonella enterica subsp. enterica serovar typhimurium, s9, 48 h.
Data set [21] in a line: Genotoxicity in Salmonella typhimurium TA1538 incubated for 48 hrs in presence of rat S9 by Ames test. In kind it is toxicity, subcellular. The following applies: salmonella enterica subsp. enterica serovar typhimurium, s9, 48 h.

The source made the active and inactive calls.

T1 sequence (Q8NER1 whole entry): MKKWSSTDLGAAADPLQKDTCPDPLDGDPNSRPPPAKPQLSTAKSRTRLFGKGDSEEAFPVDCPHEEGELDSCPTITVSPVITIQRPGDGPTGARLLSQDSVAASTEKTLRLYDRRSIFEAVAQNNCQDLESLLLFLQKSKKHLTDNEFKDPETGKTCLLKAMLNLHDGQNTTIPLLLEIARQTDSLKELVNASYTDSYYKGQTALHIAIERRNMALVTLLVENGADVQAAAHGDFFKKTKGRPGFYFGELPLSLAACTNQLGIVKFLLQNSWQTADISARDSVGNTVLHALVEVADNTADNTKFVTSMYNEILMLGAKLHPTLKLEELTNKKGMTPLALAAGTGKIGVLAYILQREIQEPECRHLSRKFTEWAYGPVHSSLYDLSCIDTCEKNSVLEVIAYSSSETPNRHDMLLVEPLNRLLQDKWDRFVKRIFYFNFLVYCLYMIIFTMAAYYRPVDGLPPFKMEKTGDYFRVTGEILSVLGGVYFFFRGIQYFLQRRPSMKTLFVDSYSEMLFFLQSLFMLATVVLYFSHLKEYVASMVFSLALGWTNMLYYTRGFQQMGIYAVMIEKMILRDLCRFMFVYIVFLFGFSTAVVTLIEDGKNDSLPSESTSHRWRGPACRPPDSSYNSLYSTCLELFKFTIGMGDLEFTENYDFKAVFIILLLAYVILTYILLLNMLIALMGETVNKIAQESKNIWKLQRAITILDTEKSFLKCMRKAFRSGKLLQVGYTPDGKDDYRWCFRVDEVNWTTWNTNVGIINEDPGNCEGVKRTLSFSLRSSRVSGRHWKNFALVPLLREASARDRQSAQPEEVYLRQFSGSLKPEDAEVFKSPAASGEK
Chain of Transient receptor potential cation channel subfamily A member 1 (Mus musculus) (Q8BLA8 whole entry): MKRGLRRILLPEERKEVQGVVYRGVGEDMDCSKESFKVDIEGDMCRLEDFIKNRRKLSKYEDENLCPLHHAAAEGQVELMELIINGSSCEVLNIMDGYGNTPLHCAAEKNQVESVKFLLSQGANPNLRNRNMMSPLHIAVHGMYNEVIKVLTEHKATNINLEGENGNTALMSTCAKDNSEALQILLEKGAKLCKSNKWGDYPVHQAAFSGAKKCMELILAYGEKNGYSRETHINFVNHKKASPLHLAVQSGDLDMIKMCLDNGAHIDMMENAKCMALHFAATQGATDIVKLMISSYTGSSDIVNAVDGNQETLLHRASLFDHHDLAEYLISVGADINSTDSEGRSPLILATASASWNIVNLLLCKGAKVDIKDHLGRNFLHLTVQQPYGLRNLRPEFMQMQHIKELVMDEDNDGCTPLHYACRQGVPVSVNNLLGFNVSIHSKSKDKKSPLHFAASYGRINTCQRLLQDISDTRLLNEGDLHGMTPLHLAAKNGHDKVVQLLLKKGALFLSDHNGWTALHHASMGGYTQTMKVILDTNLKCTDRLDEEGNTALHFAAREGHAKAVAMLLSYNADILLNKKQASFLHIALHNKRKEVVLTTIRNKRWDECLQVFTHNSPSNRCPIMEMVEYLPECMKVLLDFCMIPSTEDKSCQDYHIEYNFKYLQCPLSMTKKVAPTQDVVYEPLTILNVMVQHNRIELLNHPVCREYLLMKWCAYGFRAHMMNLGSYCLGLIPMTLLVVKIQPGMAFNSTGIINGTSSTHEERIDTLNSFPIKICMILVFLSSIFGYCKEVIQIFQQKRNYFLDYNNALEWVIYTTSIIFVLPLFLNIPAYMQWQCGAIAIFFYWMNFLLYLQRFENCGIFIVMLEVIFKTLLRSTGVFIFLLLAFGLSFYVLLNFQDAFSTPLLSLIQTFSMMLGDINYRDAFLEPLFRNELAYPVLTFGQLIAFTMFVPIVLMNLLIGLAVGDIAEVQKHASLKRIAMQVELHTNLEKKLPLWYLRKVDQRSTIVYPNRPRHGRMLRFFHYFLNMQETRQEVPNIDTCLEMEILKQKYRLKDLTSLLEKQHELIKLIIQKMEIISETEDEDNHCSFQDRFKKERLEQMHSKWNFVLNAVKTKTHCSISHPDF
Chain of Transient receptor potential cation channel subfamily M member 8 (Mus musculus) (Q8R4D5 whole entry): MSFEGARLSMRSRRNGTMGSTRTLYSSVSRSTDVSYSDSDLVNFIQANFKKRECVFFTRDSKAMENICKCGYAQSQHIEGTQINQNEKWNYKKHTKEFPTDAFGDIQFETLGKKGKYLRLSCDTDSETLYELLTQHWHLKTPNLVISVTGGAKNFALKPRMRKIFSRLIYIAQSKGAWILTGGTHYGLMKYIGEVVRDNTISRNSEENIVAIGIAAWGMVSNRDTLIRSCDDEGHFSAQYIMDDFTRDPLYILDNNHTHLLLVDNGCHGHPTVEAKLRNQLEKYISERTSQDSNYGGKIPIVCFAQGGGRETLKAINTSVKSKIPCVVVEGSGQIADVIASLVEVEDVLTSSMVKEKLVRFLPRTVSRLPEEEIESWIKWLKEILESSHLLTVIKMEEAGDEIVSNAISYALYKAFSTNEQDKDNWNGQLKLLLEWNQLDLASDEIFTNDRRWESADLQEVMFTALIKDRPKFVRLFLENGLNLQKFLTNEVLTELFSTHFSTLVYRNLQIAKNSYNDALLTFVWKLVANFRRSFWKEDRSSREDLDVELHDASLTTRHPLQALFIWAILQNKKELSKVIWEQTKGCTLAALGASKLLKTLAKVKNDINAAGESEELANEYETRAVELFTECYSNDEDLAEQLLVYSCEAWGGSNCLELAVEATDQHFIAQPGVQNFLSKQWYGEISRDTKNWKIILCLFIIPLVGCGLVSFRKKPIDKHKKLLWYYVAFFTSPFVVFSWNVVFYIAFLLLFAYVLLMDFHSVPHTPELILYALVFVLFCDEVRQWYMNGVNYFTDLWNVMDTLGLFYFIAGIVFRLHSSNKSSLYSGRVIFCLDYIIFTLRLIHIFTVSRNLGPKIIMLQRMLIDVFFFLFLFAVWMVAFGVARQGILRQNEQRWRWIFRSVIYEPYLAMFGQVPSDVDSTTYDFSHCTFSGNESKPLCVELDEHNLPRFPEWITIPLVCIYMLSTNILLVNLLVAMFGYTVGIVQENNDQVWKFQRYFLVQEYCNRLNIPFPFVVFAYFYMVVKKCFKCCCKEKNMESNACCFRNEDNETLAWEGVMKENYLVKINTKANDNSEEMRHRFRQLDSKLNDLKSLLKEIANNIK
Chain of Transient receptor potential cation channel subfamily V member 1 (Rattus norvegicus) (O35433 whole entry): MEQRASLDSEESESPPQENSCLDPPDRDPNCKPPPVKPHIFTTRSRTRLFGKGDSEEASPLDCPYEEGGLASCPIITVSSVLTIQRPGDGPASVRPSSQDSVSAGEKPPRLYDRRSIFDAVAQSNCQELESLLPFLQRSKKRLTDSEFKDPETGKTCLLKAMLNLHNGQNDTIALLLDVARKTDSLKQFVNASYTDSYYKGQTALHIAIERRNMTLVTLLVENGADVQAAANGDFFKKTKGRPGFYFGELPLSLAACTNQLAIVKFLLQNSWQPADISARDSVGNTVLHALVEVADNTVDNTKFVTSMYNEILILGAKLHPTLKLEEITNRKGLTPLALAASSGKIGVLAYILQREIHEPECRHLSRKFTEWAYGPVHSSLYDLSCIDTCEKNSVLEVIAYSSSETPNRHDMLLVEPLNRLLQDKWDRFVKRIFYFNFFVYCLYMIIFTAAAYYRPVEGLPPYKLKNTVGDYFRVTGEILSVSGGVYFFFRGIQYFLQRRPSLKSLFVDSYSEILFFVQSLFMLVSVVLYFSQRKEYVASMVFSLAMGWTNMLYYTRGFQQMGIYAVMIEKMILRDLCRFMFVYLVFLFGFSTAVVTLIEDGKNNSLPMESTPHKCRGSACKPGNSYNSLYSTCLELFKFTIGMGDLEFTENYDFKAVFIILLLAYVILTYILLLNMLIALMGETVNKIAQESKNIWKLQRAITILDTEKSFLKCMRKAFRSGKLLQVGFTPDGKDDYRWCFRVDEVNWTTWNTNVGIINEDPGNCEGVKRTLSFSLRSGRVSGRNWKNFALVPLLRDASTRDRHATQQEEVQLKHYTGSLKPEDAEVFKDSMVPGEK
Chain of Transient receptor potential cation channel subfamily V member 1 (Rattus norvegicus, UniProt O35433) (O35433 whole entry): as above

`CC(C)(C)c1nc(-c2cccc(Cl)c2)c(CNC(=O)Nc2ccc(CO)c(F)c2)s1` registered a Ki in data set [1] of 11.4 nM. Also, the EC50 in data set [2] was 5.05 nM; in data set [3], 93 nM. In addition, the Ratio Ki in [4] was found to be 80. Further, in data set [5], the Ratio EC50 stood at 5. In addition, the result in data set [6], in data set [7] and in data set [8] was inactive. Further, the Activity entry in the data set on Rattus norvegicus is “Dose-dependent effect”; with Mus musculus [9], “Dose-dependent effect”; with Mus musculus [10], “Dose-dependent effect”; in data set [13], “Non-Toxic”; in [14], “Non-Toxic”; in data set [15] it was “Non-Toxic”. For the same compound, the Activity result in data set [16], in data set [17], in data set [18], in data set [19], in data set [20] and in data set [21] was “Non-Toxic” throughout. The ED50 with Rattus norvegicus was 0.5 to 2 mg/kg; in the data set with Mus musculus [9] it was 0.79 mg/kg. Besides, the Drug uptake entry in data set [11] is given as “Active”. In data set [12], the Drug absorption result was “Not Active”.
